Experimental data pooled from the literature.
Each line is one published result; the experiments were not run side by side.
Target: Ephrin type-A receptor 3 (EPHA3, Homo sapiens, UniProt P29320)
Residues used in one study (P29320 21-983): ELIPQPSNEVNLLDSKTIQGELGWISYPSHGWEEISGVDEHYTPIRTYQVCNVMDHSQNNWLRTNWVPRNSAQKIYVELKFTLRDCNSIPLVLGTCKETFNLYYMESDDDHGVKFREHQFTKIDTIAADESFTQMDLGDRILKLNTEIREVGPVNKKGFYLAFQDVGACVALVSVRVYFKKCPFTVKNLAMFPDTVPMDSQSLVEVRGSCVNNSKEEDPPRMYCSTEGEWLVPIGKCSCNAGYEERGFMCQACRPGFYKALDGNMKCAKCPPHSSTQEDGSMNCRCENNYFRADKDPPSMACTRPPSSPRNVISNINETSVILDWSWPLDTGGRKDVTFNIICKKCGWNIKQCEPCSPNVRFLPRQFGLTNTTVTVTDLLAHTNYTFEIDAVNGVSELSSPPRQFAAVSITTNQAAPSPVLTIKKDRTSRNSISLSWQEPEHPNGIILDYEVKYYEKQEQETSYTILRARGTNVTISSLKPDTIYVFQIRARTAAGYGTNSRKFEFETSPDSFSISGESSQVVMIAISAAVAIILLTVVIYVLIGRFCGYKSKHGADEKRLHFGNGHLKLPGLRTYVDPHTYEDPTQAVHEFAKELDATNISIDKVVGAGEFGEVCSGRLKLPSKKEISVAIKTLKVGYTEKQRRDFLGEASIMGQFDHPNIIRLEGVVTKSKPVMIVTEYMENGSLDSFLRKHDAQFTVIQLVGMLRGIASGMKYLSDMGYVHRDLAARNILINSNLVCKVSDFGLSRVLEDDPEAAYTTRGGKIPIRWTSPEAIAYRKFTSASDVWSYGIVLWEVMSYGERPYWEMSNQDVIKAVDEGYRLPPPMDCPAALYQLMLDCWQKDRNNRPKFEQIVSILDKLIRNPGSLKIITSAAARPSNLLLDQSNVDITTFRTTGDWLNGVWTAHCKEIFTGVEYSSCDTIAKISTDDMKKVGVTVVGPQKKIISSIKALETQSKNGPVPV

For `CC1CCCN1c1nccc(-c2cnn3ncccc23)n1` (stereo not drawn), the remaining binding was 97% (binding; 1 µM).
`FC(F)(F)Oc1cccc(-c2cnc3ccc(-c4ccncc4)nn23)c1` gave a remaining binding of 76% (cell-free assay, competition with immobilised ligand; 5 µM).
`COc1cnc(Nc2cccc(S(N)(=O)=O)c2)nc1N1CCN(c2ccccc2)CC1` gave a remaining binding of 73% (binding, competition with immobilised ligand; 1 µM).
For `Cn1nc(C(=O)NCc2ccc(C(=O)O)cc2)cc1-c1ccc2[nH]ccc2c1`, the remaining binding was 89% (cell-free assay, competition with immobilised ligand; 0.1 µM).
The remaining binding of `C[C@@H]1CCN(c2nccc(-c3cnn4ncccc34)n2)C1` is reported as 61% (binding; 1 µM).
The remaining binding of `CN1CCN(c2cnc3c(C4CCN(C(=O)c5ccc(OC(F)(F)F)cc5N)CC4)ncnc3c2)CC1` is reported as 100% (cell-free assay, competition with immobilised ligand; 1 µM).
With `O=C(NCCCN1CCOCC1)c1ccc(Nc2nccc(-c3cc4ccccc4s3)n2)cc1` the remaining binding was 85% (binding, competition with immobilised ligand; 1 µM).
`N[C@@H]1CCN(c2nccc(-c3cnn4ncccc34)n2)C1` gave a remaining binding of 100% (binding; 1 µM).
`O=C(Nc1c[nH]nc1C(=O)NC1CCNCC1)c1cc(F)cc(F)c1` has a remaining binding of 100% (binding, competition with immobilised ligand; 1 µM).
`CC(=O)Nc1c(C(C)=O)c(=O)n(C)c2nc(-c3ccc(Cl)cc3Cl)c(-c3ccc(Cl)cc3)cc12` gave a remaining binding of 100% (cell-free assay, competition with immobilised ligand; 1 µM).
`Cc1cnn2ncc(-c3ccnc(N(C)C)n3)c2c1` has a remaining binding of 84% (binding; 1 µM).
`CC(=O)N1CCC(c2ccc(C(=O)NC3=NCCN3)cc2C(F)(F)F)CC1` has a remaining binding of 95% (cell-free assay, competition with immobilised ligand; 1 µM).
`c1cncc(-c2cccc(Nc3nccc(NC4CCCCC4)n3)c2)c1` gave a remaining binding of 68% (binding, competition with immobilised ligand; 10 µM).
The remaining binding of `C[C@@H](c1ccc(-n2cnc3c(N)ncnc32)cc1)N1CCc2nn(C)c(Cc3ccccc3)c2C1=O` is reported as 83% (binding, competition with immobilised ligand; 0.1 µM).
For `COc1ccc2c(O[C@@H]3C[C@H]4C(=O)N[C@]5(C(=O)O)CC5/C=C\CCCCC[C@H](NC(=O)OC5CCCC5)C(=O)N4C3)cc(-c3csc(NC(=O)C(C)C)n3)nc2c1C` (stereo partly drawn), the remaining binding was 97% (cell-free assay, competition with immobilised ligand; 1 µM).
With `CNC(=O)[C@@H]1CC[C@@H](n2c(-c3ccc4cnccc4c3)nc3ccc(C(=O)NCc4cccc(C(N)=O)c4)cc32)C1` the remaining binding was 96% (binding, competition with immobilised ligand; 1 µM).
`CN(C)c1nccc(-c2cnn3ncccc23)n1` gave a remaining binding of 90% (binding; 1 µM).
`O=C(c1ccc(Nc2nccc(-c3cc4ccccc4s3)n2)cc1)N1CCC(N2CCCC2)CC1` gave a remaining binding of 94% (binding, competition with immobilised ligand; 1 µM).
`CC1=C(C#N)[C@@H](c2ccc3[nH]nc(C)c3c2)C(C#N)=C(c2ccc(Cl)cc2)N1` gave a remaining binding of 100% (cell-free assay, competition with immobilised ligand; 1 µM).
For `CN(CCCC(F)(F)F)c1nccc(-c2cnn3ncccc23)n1`, the remaining binding was 100% (binding; 1 µM).
`COc1ncc2cc3ccccc3nc2c1C#N` gave a remaining binding of 96% (cell-free assay, competition with immobilised ligand; 5 µM).
